Reference: ChEMBL document CHEMBL1949565, “4-nitrobenzyloxycarbonyl derivatives of O(6)-benzylguanine as hypoxia-activated prodrug inhibitors of O(6)-alkylguanine-DNA alkyltransferase (AGT), which produces resistance to agents targeting the O-6 position of DNA guanine” (J Med Chem, 2011)
Calls of active or inactive are those of the source. No cut-off for these calls is given here.

Key:
[1] = Prodrug activation assessed as formation of O6-benzylguanine in presence of Zn/EDTA
Method in brief: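 Each agent at 50 μM in 50 mM Tris-HCl, 10 mM EDTA, pH 7.0, was shaken briefly with about 4 mg/mL Zn dust at room temperature. After centrifugation, the supernatant was analysed by reverse-phase HPLC with UV detection at 280 nm.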

[2] = Prodrug activation assessed as formation of O6-benzylguanine under normoxic condition at 20 uM after 1 hr by HPLC analysis in presence of xanthine/xanthine oxidase
Method in brief: (§1)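 Test agent at 20 μM (from DMSO) in 100 mM potassium phosphate pH 7.4 at 37 °C, with either cytochrome P450 reductase plus 1 mM NADPH, or 0.16 units/mL xanthine oxidase plus 1 mM xanthine. Oxygen deficiency came from glucose oxidase/catalase with 10 mM glucose. Aerobic mixtures omitted glucose and were shaken as shallow layers in sealed flasks. Samples at 0 and 1 h were quenched with acetonitrile and analysed by HPLC.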

[3] = Prodrug activation assessed as formation of O6-benzylguanine under oxygen-deficient condition at 20 uM after 1 hr by HPLC analysis in presence of xanthine/xanthine oxidase; method in brief: as §1
[4] = Prodrug activation assessed as formation of O6-benzylguanine under normoxic condition at 20 uM after 1 hr by HPLC analysis in presence of NADPH:CYP450 reductase; type: ADME; method in brief: as §1
[5] = Prodrug activation assessed as formation of O6-benzylguanine under oxygen-deficient condition at 20 uM after 1 hr by HPLC analysis in presence of NADPH:CYP450 reductase; type: ADME; method in brief: as §1
Homo sapiens [6] = species on record: Homo sapiens; assay: Inhibition of human recombinant AGT assessed as prevention of O6-(2-chloroethyl)guanine and N1,O6-ethanoguanine-DNA adduct repair at 50 uM after 30 mins by fluorescence assay
Method in brief: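 About 40 fmol purified recombinant human AGT in stabilization buffer (20 mM Tris-HCl, 1 mM EDTA, BSA 1 mg/mL, 0.1 mM DTT, L1210 DNA, pH 7.4) preincubated with inhibitor for 30 min at 37 °C. It was then incubated 30 min at 37 °C with L1210 DNA bearing O6-chloroethylguanine/N1,O6-ethanoguanine lesions (~50 fmol). Unrepaired lesions were converted to cross-links at 50 °C for 2–3 h. Cross-linking was read by Hoechst 33258 fluorescence before and after heat denaturation.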

DU-145 [7] = assay: Prodrug activation in human DU145 cells assessed as formation of O6-benzylguanine under normoxic condition at 20 uM after 3 hrs by HPLC analysis; type: cell-based; conditions: du-145, 3 h
Method in brief: (§2)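 Cells at 10^7/mL with ~20 μM prodrug at 37 °C: EMT6 in DMEM with 10% FBS, DU145 in α-MEM with 10% FBS, each with 10 mM glucose. Normoxic suspensions were shaken as shallow layers in flasks. Oxygen-deficient incubations used sealed tubes with an extra 10 mM glucose, glucose oxidase 2 units/mL and catalase 120 units/mL. Samples at 0–3 h were acetonitrile-extracted and analysed by HPLC.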

EMT6 [8] = assay: Prodrug activation in mouse EMT6 cells assessed as formation of O6-benzylguanine under normoxic condition at 20 uM after 3 hrs by HPLC analysis; type: cell-based; conditions: emt6, 3 h; method in brief: as §2
EMT6 [9] = assay: Prodrug activation in mouse EMT6 cells assessed as formation of O6-benzylguanine under oxygen-deficient condition at 20 uM after 3 hrs by HPLC analysis; type: cell-based; conditions: emt6, 3 h; method in brief: as §2
DU-145 [10] = assay: Prodrug activation in human DU145 cells assessed as formation of O6-benzylguanine under oxygen-deficient condition at 20 uM after 3 hrs by HPLC analysis; type: cell-based; conditions: du-145, 3 h; method in brief: as §2
DU-145 [11] = assay: Inhibition of AGT-mediated potentiation of laromustine-induced cytotoxicity in human DU145 cells at 40 uM pretreated for 6 hrs prior laromustine addition measured after 24 hrs incubation under normoxic condition by clonogenic assay; type: functional, cell-based
Method in brief: (§3)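 DU145 monolayers seeded at 2.5 × 10^5 cells per flask and treated 3 days later. Pretreatment with prodrug for 6 h, then laromustine added in medium for 24 h at 37 °C; DMSO ≤ 0.05%. For oxygen deficiency, glucose oxidase 2 units/mL plus catalase 120 units/mL in high-glucose DMEM, with flasks nitrogen-flushed and sealed. Aerobic flasks were unsealed and lacked these enzymes. Colonies were crystal-violet stained after 10–14 days; plating in duplicate.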

DU-145 [12] = assay: Inhibition of AGT-mediated potentiation of laromustine-induced cytotoxicity in human DU145 cells at 40 uM pretreated for 6 hrs prior laromustine addition measured after 24 hrs incubation under oxygen deficiency condition by clonogenic assay; type: functional, cell-based; method in brief: as §3
Homo sapiens [13] = species on record: Homo sapiens; assay: Inhibition of human recombinant AGT assessed as prevention of O6-(2-chloroethyl)guanine and N1,O6-ethanoguanine-DNA adduct repair at 0.1 uM after 30 mins by fluorescence assay
Method in brief: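 Purified recombinant human AGT (~40 fmol) in stabilization buffer (20 mM Tris-HCl, 1 mM EDTA, 1 mg/mL BSA, 0.1 mM DTT, 2 μg/mL L1210 DNA, pH 7.4) preincubated with inhibitor 30 min, 37 °C. Then added to L1210 DNA substrate treated with a chloroethylating hydrazine (~50 fmol lesions), 30 min, 37 °C. Heated 50 °C 2–3 h. Cross-links quantified by Hoechst 33258 fluorescence before/after heat denaturation. Inhibition derived from remaining cross-link precursors.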

Compound | Drug degradation [1] [%molar] | Drug metabolism [2] [µM] | Drug metabolism [3] [µM] | Drug metabolism [4] [µM] | Drug metabolism [5] [µM] | inhibition (Homo sapiens [6]) [%] | Drug metabolism (DU-145 [7]) | Drug metabolism (EMT6 [8]) | Drug metabolism (EMT6 [9]) | Drug metabolism (DU-145 [10]) | inhibition (DU-145 [11]) | inhibition (DU-145 [12]) | inhibition (Homo sapiens [13]) [%]
CC(OC(=O)Nc1nc(OCc2ccccc2)c2nc[nH]c2n1)c1ccc([N+](=O)[O-])cc1 (stereo unspecified) | 35.4 | < 0.05 | 11.6 | < 0.05 | 0.1 | < 1 | Not Active | Not Active | Active | – | – | – | –
CC(C)(OC(=O)Nc1nc(OCc2ccccc2)c2nc[nH]c2n1)c1ccc([N+](=O)[O-])cc1 | 54.8 | < 0.05 | 14.8 | 0.1 | 13.9 | < 1 | Not Active | Not Active | Active | Active | inactive | Active | –
Nc1nc(OCc2ccccc2)c2nc[nH]c2n1 | – | – | – | – | – | – | – | – | – | – | – | – | 47
O=C(Nc1nc(OCc2ccccc2)c2nc[nH]c2n1)OCc1ccc([N+](=O)[O-])cc1 | 4 | < 0.05 | 2.8 | < 0.05 | < 0.05 | < 1 | Not Active | Not Active | Active | – | – | – | –
